Source: PMC4253050 (Cellular signalling, 2014)

Legend:
kB1R [1] = biological target: T1, kB1R (Homo sapiens, UniProt P46663); assay: [3H]DAKD binding and endocytosis assay, cell surface kB1R, HEK293 cells; conditions: HEK cells stably expressing kB1R and kB2R; 10 min, 37 °C (DAKD 1 μM), no acid wash; 4 nM [3H]DAKD 90 min on ice; n=3
T1 sequence (P46663 1-353): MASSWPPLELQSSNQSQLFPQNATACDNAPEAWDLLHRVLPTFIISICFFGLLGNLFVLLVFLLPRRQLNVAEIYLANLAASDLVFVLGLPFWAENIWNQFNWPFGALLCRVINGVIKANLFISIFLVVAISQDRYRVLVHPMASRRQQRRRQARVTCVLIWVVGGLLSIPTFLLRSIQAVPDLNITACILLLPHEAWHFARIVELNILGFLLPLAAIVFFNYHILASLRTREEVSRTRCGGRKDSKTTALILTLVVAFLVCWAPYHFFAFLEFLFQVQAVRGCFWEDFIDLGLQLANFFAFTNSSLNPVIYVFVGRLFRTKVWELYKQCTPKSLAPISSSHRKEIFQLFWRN
In short: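 Confluent monolayers were rinsed three times in warm PBS and exposed to unlabelled agonist or vehicle (PBS). They were washed with ice-cold PBS, and binding was then done on ice. Cells were washed three times in cold PBS, lysed in 0.2 M NaOH and counted by scintillation. Total binding was taken as label bound in cells given PBS alone.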

kB1R [2] = biological target: T1, kB1R; assay: [3H]Arachidonic acid release, kB1R-mediated, cells co-expressing kB1R and kB2R; type: cell-based; conditions: stably co-expressing HEK cells (so in the source); 1 μM
In short: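 Cells at ~80% confluence were labelled for 18–24 h in growth medium with 0.1% FBS and 1 μCi/ml [³H]arachidonic acid. They were washed three times in HAM's/F12 buffer (HEPES, NaHCO₃, 0.1% fat-free BSA), then incubated with agonist in that buffer at 37 °C. Released label in the collected medium was counted by liquid scintillation.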

[3] = system: GPCRs coupled with Gαq (LPA); assay: Intracellular Ca2+ response to LPA, HEK cells; type: cell-based, human
In short: (§1)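 Cross-desensitization in HEK293 cells stably expressing kB1R, loaded with fura-2 (2 μM, 60 min, 37 °C) on polylysine coverslips. Cells were given thrombin or LPA followed by kB1R agonist, or kB1R agonist first and then thrombin or LPA. [Ca²⁺]i was read as 510 nm emission at 340/380 nm excitation.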

kB1R [4] = biological target: T1, kB1R; assay: Phosphoinositide turnover; type: cell-based; conditions: stably co-expressing HEK cells; 1 μM
kB2R = biological target: T2, kB2R (Homo sapiens, UniProt P30411); assay: Intracellular Ca2+ response; type: cell-based; conditions: HEK cells stably expressing kB1R and kB2R; first 1 μM DAKD, then 1 μM KD
T2 sequence (P30411 1-391): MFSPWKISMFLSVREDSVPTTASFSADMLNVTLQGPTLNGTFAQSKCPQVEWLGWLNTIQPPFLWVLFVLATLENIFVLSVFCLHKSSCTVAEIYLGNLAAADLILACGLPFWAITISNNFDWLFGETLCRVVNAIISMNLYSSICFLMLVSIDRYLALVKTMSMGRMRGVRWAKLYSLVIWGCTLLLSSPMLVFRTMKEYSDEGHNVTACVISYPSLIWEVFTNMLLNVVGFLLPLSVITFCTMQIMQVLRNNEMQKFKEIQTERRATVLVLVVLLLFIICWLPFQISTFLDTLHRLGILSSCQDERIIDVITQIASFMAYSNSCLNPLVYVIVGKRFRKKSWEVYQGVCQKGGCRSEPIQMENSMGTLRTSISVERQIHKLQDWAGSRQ

[5] = system: human lung microvascular endothelial cells (HLMVEC); assay: Transendothelial electrical resistance; type: cell-based; conditions: cytokine-treated HLMVEC; 100 nM; BK in the presence of MGTA; n = 4
In short: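 Primary HLMVEC (passage 3–6) were grown to confluence on gold electrodes coated with 10 μg/ml fibronectin. Cells were cytokine-primed for 16 h with IL-1β plus 100 U/ml IFN-γ, then moved to EBM-2 with 1% FBS for 1 h and impedance-monitored (ECIS) until baseline was stable. BK samples were pretreated with 40 μM MGTA. Cells received ±100 nM BK for 10 min, then 100 nM DAKD or vehicle, with or without 200 μM pyrogallol; TER recorded.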

kB1R [6] = biological target: T1, kB1R; assay: Intracellular Ca2+ response; type: cell-based; conditions: for effect of pre-stimulation on kB1R response: kB1R expressing cells, discussion summary
In short: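 Receptor-expressing HEK cells were grown to 80% confluence on polylysine-coated glass coverslips. They were loaded with 2 μM fura-2/AM for 60 min at 37 °C. For pre-stimulation, cells received vehicle or a kinin agonist (e.g. 1 μM BK) for 10 min, then a kB1R agonist. The [Ca²⁺]i rise was quantified as area under the curve and plotted against log dose; n=3, mean ± SE.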

[7] = system: protease activated receptor; assay: Intracellular Ca2+ response to thrombin, HEK cells; type: cell-based, human
In short: as §1

[8] = HEK cells stably expressing kB1R
[9] = HEK cells stably expressing kB1R or kB2R

Substance: des-Arg^9 -HOE-140 [des-Arg-HOE140]
- inhibition of [3H]-DAKD binding, without acid washing (kB1R [1]): ~ 80%

Substance: des-Arg^10-kallidin [DAKD]
- arachidonic acid release response (kB1R [2]): responded robustly
- inhibition of [3H]-DAKD binding, without acid washing (kB1R [1]): ~ 80%
- effect of kB1R agonist on calcium response to subsequent LPA [3, 8]: did not reduce the calcium response
- IP3 turnover response (kB1R [4]): responded robustly
- calcium response to 1 μM KD added after pre-stimulation with kB1R agonist (kB2R): second robust increase
- increase in TER [5]: substantial and prolonged

Substance: lysophosphatidic acid [LPA]
- effect of LPA on kB1R response to subsequent DAKD (kB1R [6]; [8]): did not decrease the kB1R response
- effect of pre-stimulation on kB1R response (kB1R [6]): did not reduce the kB1R response
- increase in [Ca2+]i by LPA ([3]; HEK cells expressing kB1R): relatively lower calcium response than thrombin
- cross-desensitization between kB1R, kB2R and LPA [3, 9]: Lack of cross-desensitization

Substance: thrombin
- increase in [Ca2+]i by thrombin [7, 8]: large increase in [Ca^2+]i
- cross-desensitization between kB1R, kB2R and thrombin [7, 9]: Lack of cross-desensitization
- effect of thrombin on increase in [Ca2+]i induced by subsequent DABK (1 μM) (kB1R [6]; [8]): did not inhibit the increase in [Ca^2+]i
- effect of pre-stimulation on kB1R response (kB1R [6]): did not reduce the kB1R response
